Screening results as filed in PubChem BioAssay.
CHOP inhibitor: blocks CHOP induction under ER stress; CHO-K1 CHOP-promoter luciferase, tunicamycin-induced, 15-18 h; inhibition, % at 10 µM; 220,000 tested, 3.8% active;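 active = compounds that reduced the stress-induced luciferase reporter signal by more than about 70% of percent inhibition, limit read from the data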;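 note: 0% = tunicamycin plus vehicle and 100% = wells without tunicamycin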
UPR CHOP act: apoptotic UPR (CHOP) activation | activation, % at 10 µM | AID 449763 | CHO-CHOP luciferase reporter, luminescence; percent of tunicamycin response over DMSO baseline | 330,000 tested, 0.34% active;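 active = at 10 µM dose, activation of 40% or more, normalized to positive control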;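 note: 100% = tunicamycin at 10 µg/mL and 0% = DMSO alone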
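Material: CHO-CHOP cells, stable luciferase reporter of PERK-eIF2a-CHOP signalling; quantity: 500 reporter cells seeded per well; buffer or medium: F12 medium containing 10% fetal bovine serum; compound: one dose, 10 µM in 0.5% DMSO; incubation: 6 h compound treatment, 37 °C; measured by: Steady-Glo luciferase luminescence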
TMEM16A inh: mouse TMEM16A channel inhibition, primary screen | Q8BHY3 | HEK293 TMEM16A/YFP iodide influx fluorescence, ionomycin | normalized B-score (activity score, 25-100; higher = stronger inhibition) at 10 µM | 310,000 tested, 1.2% active;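 active = ratio plate-corrected score three or more library SD toward inhibition, starting fluorescence score within five deviations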;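 note: score derived from kinetic fluorescence span divided by baseline fluorescence per well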
Target sequence (Q8BHY3 whole entry, looked up): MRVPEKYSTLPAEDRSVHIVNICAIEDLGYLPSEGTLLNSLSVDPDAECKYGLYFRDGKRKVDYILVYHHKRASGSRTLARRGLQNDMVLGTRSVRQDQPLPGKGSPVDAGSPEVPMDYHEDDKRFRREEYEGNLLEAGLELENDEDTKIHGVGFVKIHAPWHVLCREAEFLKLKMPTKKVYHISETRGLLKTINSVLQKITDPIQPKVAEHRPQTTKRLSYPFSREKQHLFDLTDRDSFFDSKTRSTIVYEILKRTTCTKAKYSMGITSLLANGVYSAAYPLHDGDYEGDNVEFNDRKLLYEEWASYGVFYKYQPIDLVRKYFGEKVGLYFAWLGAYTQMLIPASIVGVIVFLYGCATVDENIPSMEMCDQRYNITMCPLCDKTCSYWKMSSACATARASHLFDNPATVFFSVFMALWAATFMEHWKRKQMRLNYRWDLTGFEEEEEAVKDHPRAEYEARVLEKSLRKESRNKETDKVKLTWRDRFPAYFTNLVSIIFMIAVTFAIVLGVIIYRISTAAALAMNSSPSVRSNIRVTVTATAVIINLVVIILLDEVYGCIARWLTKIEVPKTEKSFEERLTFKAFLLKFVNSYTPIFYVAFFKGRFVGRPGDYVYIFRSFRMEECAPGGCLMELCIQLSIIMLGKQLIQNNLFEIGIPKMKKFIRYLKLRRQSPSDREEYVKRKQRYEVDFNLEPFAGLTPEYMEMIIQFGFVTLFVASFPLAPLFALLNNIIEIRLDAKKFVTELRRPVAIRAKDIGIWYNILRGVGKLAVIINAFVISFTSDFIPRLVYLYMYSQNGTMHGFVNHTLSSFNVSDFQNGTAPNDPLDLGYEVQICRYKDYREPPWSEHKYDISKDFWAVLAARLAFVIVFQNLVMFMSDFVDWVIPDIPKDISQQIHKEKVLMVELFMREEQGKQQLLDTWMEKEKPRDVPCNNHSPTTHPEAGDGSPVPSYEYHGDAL
Hep lipid drop: hepatic lipid droplet formation modulation; 240,000 tested, 0.4% active; AML12 mouse hepatocytes, oleate lipid droplets, BODIPY imaging; inhibition, % at 6.5 µM;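 active = lipid droplet intensity inhibited by at least 50%, with more than 500 cells counted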
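material = mouse AML12 hepatocyte cell line, fixed after treatment | also added = 100 µM oleic acid challenge | doses = compound at 6.5 µM only | schedule = overnight exposure | technique = Image-based BODIPY and DAPI two-channel analysis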
TMEM16A act: activates or potentiates the mouse TMEM16A chloride channel | Q8BHY3 | HEK293 TMEM16A/YFP-H148Q/I152L, iodide quench fluorescence; stronger effect = lower value | B-score at 10 µM | 340,000 tested, 0.3% active | AID 623877;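 active = fluorescence-ratio B-score plate-corrected deviation score at least 3 library SD below zero, with starting fluorescence score within 5 deviations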;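 note: channel opened by trigger with iodide after compound preincubation; score built on the fluorescence ratio of max minus min over baseline; more negative score means more quench and so TMEM16A activation or potentiation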
UPR XBP1 act: activators of adaptive arm of unfolded protein response (XBP1) | CHO-XBP1 luciferase reporter, IRE1-XBP1 UPR activation, luminescence; percent of tunicamycin response, DMSO as zero | activation, % at 20 µM | 330,000 tested, 0.33% active | AID 463104;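 active = versus positive control, 20 µM dose yields 30% or more activation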;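 note: 100% = tunicamycin at 10 µg/mL and 0% = DMSO only wells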
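Test system: CHO-XBP1 luciferase reporter cells | Buffer or medium: Serum-containing F12 medium, 10% FBS | Schedule: 6 h compound exposure at 37 °C, 5% CO2 | Detection: Steady-Glo luciferase glow luminescence, 10 min after reagent addition | Read-out basis: Activation, % of tunicamycin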
* = called active by the depositor; i = inactive; x = no result given. Shown are actives, neighbours in structure and some others; about 4.2% of the full set was active somewhere.

SMILES | CHOP inhibitor | UPR CHOP act | TMEM16A inh | Hep lipid drop | TMEM16A act | UPR XBP1 act
Cc1[nH]n(-c2cccc3ccccc23)c(=O)c1C=Nc1ccc2[nH]c(=O)[nH]c2c1 | 1 | 1 | i | -8 | i | -1
CC(c1ccccc1)N(CCC(c1ccccc1)C1CCOC(C)(C)C1)C(=O)c1ccco1 (stereo not given) | 80* | 2 | i | 30 | i | -1
CC1CCc2cc(F)ccc2N1C(=O)CCl (stereo not given) | 92* | x | x | 14 | i | x
CCCn1c(=O)c2sccc2n2c(CCCC(=O)NCC3CCCO3)nnc12 (stereo not given) | x | 3 | i | 6 | i | -2
Cc1ccccc1NS(=O)(=O)c1cc(C(=O)NCCSC2CCCCC2)ccc1C | 72* | -1 | i | x | i | -2
C#CCOCCOCCOCCNc1nc(N2CCN(C(=O)CCCCCCCCCCNC(=O)[C@H](CCC(=O)O)n3cc(CCCCCN)nn3)CC2)nc(N2CCN(C(=O)CCCCCCCCCCNC(=O)[C@@H]([C@H](C)O)n3cc(C)nn3)CC2)n1 | x | 4 | i | x | i | 2
C=CCc1cccc(/C=N/NC(=O)C(C)Nc2cccc(C)c2)c1O (stereo not given) | 91* | -3 | i | 4 | i | -2
COc1ccccc1CC(=O)NC1CCCCCC1 | x | 1 | i | x | i | 1
CS(=O)(=O)c1ccc(-n2nnc3ccccc32)c([N+](=O)[O-])c1 | x | 2 | i | -19 | i | 0
CCOC(=O)C1(CC2CCCCO2)CCN(Cc2c(C)cc(C)cc2-n2cccn2)CC1 (stereo not given) | 20 | -1 | i | -13 | i | -2
N#CC1=C(N)NC(SCC(=O)c2ccccc2)=C(C#N)C12CCCC2 | -3 | 0 | i | -30 | i | 1
Cc1ccc2c(c1)c(C)c(C)n2CC(O)Cn1nc(C)c(Br)c1C (stereo not given) | 86* | -1 | i | -13 | i | -1
CC(Sc1nc(N)cc(=O)[nH]1)C(=O)NC1CCCCC1 (stereo not given) | -1 | -1 | i | -3 | -9.7* | -1
CC(NC(=O)CN(Cc1ccccc1)S(=O)(=O)c1ccccc1)c1cccnc1 (stereo not given) | x | 0 | x | x | i | -2
COc1ccc(N2CCN(C(c3cccs3)C(C)NC(=O)C(=O)N3CCCC3)CC2)cc1 (stereo not given) | x | -1 | i | 0 | i | -2
CCn1cc(C(=S)N2CCC(C(N)=O)CC2)c2ccccc21 | -2 | -1 | i | -30 | i | -3
CC(C)(C)c1nc(NC(=O)Nc2ccccc2)sc1Br | 105* | 1 | i | -12 | i | 6
O=C(N/N=C/c1cccc([N+](=O)[O-])c1)c1cc2ccccc2o1 | 95* | 3 | i | 8 | i | 2
COc1ccccc1NC(=O)CSc1nc2c(sc3ccccc32)c(=O)n1CCN(C)C | 29 | -1 | i | -64 | i | -3
CC(Sc1n[nH]c(-c2cccs2)n1)C(=O)N1CCCC1 (stereo not given) | x | 2 | x | x | i | 0
Clc1ccc(-c2onc3c2CCCC3)cc1 | 78* | 1 | i | -1 | i | 0
CCCCn1c(-c2csc3c2CCC(C)C3)n[nH]c1=S (stereo not given) | 84* | -2 | i | x | i | 1
CCCc1nnc(NC(=O)COC(=O)c2cc(C)nc3ccccc23)s1 | 43 | -1 | i | x | i | -1
Cn1cnc(S(=O)(=O)N2CCN(c3cccc(Cl)c3)CC2)c1 | x | 0 | i | -10 | i | -1
CCC(C)(C)NC(=O)C(OC(=O)c1cc2sccc2n1C)c1ccc(OC)cc1 (stereo not given) | 79* | 0 | i | x | x | -7
SMILES | CHOP inhibitor | UPR CHOP act | TMEM16A inh | Hep lipid drop | TMEM16A act | UPR XBP1 act
C=CCC(O)(CC=C)CNC(=O)c1ccc(OC)c(OC2CCN(C(C)=O)CC2)c1 | x | 0 | i | 3 | i | -2
COc1ccc(OC)c(S(=O)(=O)Nc2ccccc2C(F)(F)F)c1 | -4 | -3 | i | 12 | i | -2
CC(NCC(O)COC1CCC(C(C)(C)C)CC1)c1ccccc1 (stereo not given) | 90* | 1 | i | -13 | i | 2
Cn1c(NCc2ccco2)nc2c1c(=O)n(Cc1ccc(Cl)cc1Cl)c(=O)n2C | 88* | 0 | i | -31 | i | -2
COc1ccc(S(=O)(=O)Nc2ccc(Cc3ccncc3)cc2)cc1OC | x | 2 | 25* | 0 | i | 0
CCc1nc(NCCCn2ccnc2)c2oc3ccccc3c2n1 | 2 | -1 | i | x | -26* | 2
CC(=O)c1cc2c(C)c(C(=O)c3ccccc3)oc2cc1O | 83* | -1 | i | 4 | i | -3
COc1ccc(CCNC(=O)Nc2cc(F)c(F)cc2Cl)cc1OC | x | 1 | i | -8 | i | -3
CC(=O)c1c(C)oc2c1cc(O)c1ccccc12 | -17 | 2 | i | -22 | i | 0
CCC(=O)c1ccc(N2CCN(C(=O)c3ccc(Br)cc3)CC2)c(F)c1 | 85* | -2 | i | x | i | -5
COc1ccc(/C=N/NC(=O)COc2ccc(Cl)cc2Cl)cc1Cn1nc(C)cc1C | 93* | -1 | i | -11 | i | -1
CN(C)c1ccc(C2SCCN2C(=O)c2ccc([N+](=O)[O-])cc2)cc1 (stereo not given) | 16 | -1 | i | 8 | i | -3
COc1ccc(CSc2ccc(S(=O)(=O)N3CCCCC3)cn2)cc1F | x | 1 | x | x | -23* | -3
O=C(CCN1C(=O)/C(=C/c2ccc(Cl)cc2)SC1=S)NC1C=CS(=O)(=O)C1 (stereo not given) | x | 0 | i | 0 | i | 0
CCOC(=O)c1cc2c(ccn2C)n1Cc1ccccc1C | 70* | -1 | i | -22 | i | -3
COc1ccc(CCNC(=O)c2cc(S(=O)(=O)N3CCOCC3)ccc2F)cc1 | x | -1 | x | x | i | -1
CC1CCN(C(=O)c2[nH]cnc2C(=O)Nc2cccc(Cl)c2)CC1 | x | -2 | x | x | i | -2
Cc1ccc2c(c1)c1ccc3c(c1n2C)C(=O)C=CC3=O | 106* | -9 | x | 11 | i | -10
Cc1ccc(-c2cc(C(=O)OCC(=O)NC3CC3)c3ccccc3n2)cc1 | x | 2 | x | x | i | -2
Nc1ccc2nc(CN3CCOCC3)[nH]c2c1 | -17 | -3 | i | 19 | -19* | -3
O=C(NCc1c(O)ccc2ccccc12)c1ccccc1 | x | 1 | i | -38 | i | -6
CC(C)CCn1c(O)c(N=NC(=O)c2ccco2)c2ccccc21 | 83* | 1 | i | 31 | i | 5
Cc1cccc(Nc2nc(NCc3ccco3)c3ccccc3n2)c1 | 69 | x | 25* | -19 | i | x
